Tests used:
[1] = target: T1, Estrogen receptor (Mus musculus) (UniProt O08537+P19785); assay: (§1) Estrogenic activity in uterotrophic assay in immature mice at 250 ug subcutaneous dose; assay type: functional
Summary of the method: (§2)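 Immature female NMRI mice, 20 days old, in groups of 6-10, were dosed sc once daily for three consecutive days. Compounds were given in PEG/0.9% saline 1:1; vehicle controls were included. Animals were killed 24 h after the last dose. Uteri were fixed in Bouin solution and the effect was taken as uterine dry weight (mg)/body weight (g) ×100, given as mean ± SD.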

[2] = target: T2, Androgen receptor (Mus musculus) (UniProt P19091); assay: Relative effect on seminal vesicle weight in adult and castrated mice at 100 ug dose; assay type: functional, tissue-based
T2 sequence (whole entry): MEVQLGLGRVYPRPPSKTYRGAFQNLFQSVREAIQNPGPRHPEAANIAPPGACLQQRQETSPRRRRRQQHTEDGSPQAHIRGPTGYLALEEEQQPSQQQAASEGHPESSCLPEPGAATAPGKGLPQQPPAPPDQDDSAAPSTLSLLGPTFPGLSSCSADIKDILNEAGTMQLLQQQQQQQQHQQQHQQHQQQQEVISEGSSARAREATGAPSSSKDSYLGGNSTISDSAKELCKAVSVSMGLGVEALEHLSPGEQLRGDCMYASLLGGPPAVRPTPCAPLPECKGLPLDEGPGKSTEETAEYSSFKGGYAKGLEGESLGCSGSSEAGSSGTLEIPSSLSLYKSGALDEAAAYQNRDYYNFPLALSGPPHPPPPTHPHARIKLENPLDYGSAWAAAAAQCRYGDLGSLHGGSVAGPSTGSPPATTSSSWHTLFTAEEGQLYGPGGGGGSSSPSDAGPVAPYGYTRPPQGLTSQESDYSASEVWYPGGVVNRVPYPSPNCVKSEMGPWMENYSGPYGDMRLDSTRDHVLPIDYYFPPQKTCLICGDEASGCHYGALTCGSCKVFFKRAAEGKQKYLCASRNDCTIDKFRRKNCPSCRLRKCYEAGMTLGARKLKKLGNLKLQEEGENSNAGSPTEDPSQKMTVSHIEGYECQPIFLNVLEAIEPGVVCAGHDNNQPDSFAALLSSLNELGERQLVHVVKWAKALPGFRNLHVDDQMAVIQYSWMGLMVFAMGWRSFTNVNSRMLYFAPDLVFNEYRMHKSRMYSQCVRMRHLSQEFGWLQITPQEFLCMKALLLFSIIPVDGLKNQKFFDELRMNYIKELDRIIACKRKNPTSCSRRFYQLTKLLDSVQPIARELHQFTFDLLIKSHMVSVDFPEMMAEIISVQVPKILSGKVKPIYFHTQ
Summary of the method: (§3)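 Adult male mice, 23–25 g, six per group, were used intact or castrated via the scrotal route under ether 5 days before the test. Castrates received 0.3 mg testosterone propionate daily. Compounds were injected daily in olive oil for nine days. Seminal vesicles were taken 24 h later, fixed in Bouin solution, dried overnight at 100 °C and weighed. Result is organ mg/body g ×100; % inhibition = [1 − treated/control] × 100.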

[3] = target: T2, Androgen receptor (Mus musculus); assay: Inhibition of seminal vesicle weight in intact mice at 100 ug
[4] = target: T2, Androgen receptor (Mus musculus); assay: Relative effect on seminal vesicle weight in adult and castrated mice at 1000 ug dose; assay type: functional, tissue-based; summary of the method: as §3
[5] = target: T1, Estrogen receptor (Mus musculus); assay: (§4) Estrogenic activity in uterotrophic assay in immature mice at 50.0 ug subcutaneous dose; assay type: functional; summary of the method: as §2
[6] = target: T1, Estrogen receptor (Mus musculus); assay: Inhibition of 0.4 ug estrone-stimulated uterine growth in mice at 2 ug subcutaneous dose; assay type: functional
Summary of the method: (§5)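 Immature 20-day-old female NMRI mice received sc injections on three consecutive days. Each injection held 0.4 µg estrone plus the compound in PEG/saline 1:1. […] Significance was tested by Mann-Whitney U test.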

Bos taurus = species on record: Bos taurus; assay: Relative binding affinity(RBA) as ratio of progesterone and compound required to displace [3H]-org 2058 binding to Progesterone receptor by 50%
Summary of the method: (§6)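 Receptor source was calf uterine cytosol (105000g supernatant, 3 mg/mL protein in assay). Buffers were Tris/EDTA pH 7.4, with NaN₃ for ER, molybdate/glycerol for AR, and sucrose for PR. Tracers were 1 nM [³H]estradiol, [³H]mibolerone or [³H]Org 2058. Incubation was at 0–4 °C for 16 h (ER) or 2 h (AR, PR), with 4–6 competitor concentrations. Nonspecific binding used 2 µM of the unlabeled hormone. Separation was by dextran-coated charcoal. RBA is the ratio of IC50 values for hormone and compound ×100, mean of two triplicate experiments.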

[7] = target: T1, Estrogen receptor (Mus musculus); assay: as §4; assay type: functional; summary of the method: as §2; remark: listed apart in the source
MDA-MB-231 [8] = assay: Effect on [3H]thymidine incorporation into MDA-MB 231 human breast cancer cells at 5x10E-6M; assay type: functional
Summary of the method: (§7)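 Cells were seeded at ~2 × 10⁴ per well, treated from the next day in 0.1% DMSO, with DMSO controls. MCF-7 cells were held in charcoal-stripped NCS for 2 weeks, treated for 5 days and re-dosed on day 4. MDA-MB 231 cells were grown in McCoy 5a/10% NCS and treated for 2 days. At the end, 1 µCi [³H]thymidine per well was added for 2 h. Result is % T/C, mean of three experiments × six dishes.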

[9] = target: T1, Estrogen receptor (Mus musculus); assay: (§8) Estrogenic activity in uterotrophic assay in immature mice at 2 ug subcutaneous dose; assay type: functional; summary of the method: as §2
[10] = target: T1, Estrogen receptor (Mus musculus); assay: (§9) Estrogenic activity in uterotrophic assay in immature mice at 10.0 ug subcutaneous dose; assay type: functional; summary of the method: as §2
MDA-MB-231 [11] = assay: Cytostatic effect on hormone-independent MDA-MB 231 human breast cancer cell proliferation at 1x10E-5 M; assay type: functional
Summary of the method: (§10)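 Cells were plated at about 2 × 10⁴ per well in six-well dishes. MCF-7 cells were grown in modified improved MEM with 5% NCS, switched to charcoal-treated NCS two weeks before the test, and exposed for 5 days with a re-dose on day 4. MDA-MB 231 cells were grown in McCoy 5a with 10% NCS and exposed for 2 days. Compounds were given 1 day after plating in 0.1% DMSO, with DMSO-matched controls. Read-out was cell number as % T/C, mean of three experiments with six dishes.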

[12] = target: T1, Estrogen receptor (Mus musculus); assay: as §1; assay type: functional; summary of the method: as §2; remark: listed apart in the source
[13] = target: T2, Androgen receptor (Mus musculus); assay: Inhibition of seminal vesicle weight in intact mice at 10.0 ug
[14] = target: T2, Androgen receptor (Mus musculus); assay: Relative effect on seminal vesicle weight in adult and castrated mice at 10 ug dose; assay type: functional, tissue-based; summary of the method: as §3
[15] = target: T2, Androgen receptor (Mus musculus); assay: Inhibition of seminal vesicle weight in intact mice at 10.0 ug; remark: listed apart in the source
MDA-MB-231 [16] = assay: Effect on [3H]thymidine incorporation into MDA-MB 231 human breast cancer cells at 1x10E-5 M; assay type: functional; summary of the method: as §7
[17] = target: T1, Estrogen receptor (Mus musculus); assay: as §8; assay type: functional; summary of the method: as §2; remark: listed apart in the source
[18] = target: T1, Estrogen receptor (Mus musculus); assay: as §9; assay type: functional; summary of the method: as §2; remark: listed apart in the source
MCF7 [19] = assay: Effect on [3H]thymidine incorporation into MCF-7 human breast cancer cells at 1x10E-5 M; assay type: functional; summary of the method: as §7
MDA-MB-231 [20] = assay: Cytostatic effect on hormone-independent MDA-MB 231 human breast cancer cell proliferation at5x10E-6M; assay type: functional; summary of the method: as §10
[21] = target: T3, Androgen Receptor (Bos taurus) (UniProt Q5EM59); assay: Relative binding affinity(RBA) for 50% displacement of [3H]mibolerone from Androgen receptor compared to testorone; summary of the method: as §6
T3 sequence (whole entry): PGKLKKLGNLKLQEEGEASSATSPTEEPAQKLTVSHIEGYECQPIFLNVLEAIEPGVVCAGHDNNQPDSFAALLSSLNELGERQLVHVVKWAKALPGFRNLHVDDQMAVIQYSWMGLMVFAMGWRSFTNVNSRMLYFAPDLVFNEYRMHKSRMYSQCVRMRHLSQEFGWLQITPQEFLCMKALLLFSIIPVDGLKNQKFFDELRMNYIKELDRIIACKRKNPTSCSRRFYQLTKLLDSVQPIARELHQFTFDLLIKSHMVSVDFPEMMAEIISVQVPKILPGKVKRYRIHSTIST

MCF7 [22] = assay: Effect on hormone-dependent MCF-7 human breast cancer cell proliferation at 1x10E-5 M; assay type: functional; summary of the method: as §10
MDA-MB-231 [23] = assay: Cytostatic effect on hormone-independent MDA-MB 231 human breast cancer cell proliferation at 1x10E-6M; assay type: functional; summary of the method: as §10
MDA-MB-231 [24] = assay: Effect on [3H]-thymidine incorporation into MDA-MB 231 human breast cancer cells at 1x10E-6M; assay type: functional; summary of the method: as §7
MCF7 [25] = assay: Effect on [3H]thymidine incorporation into MCF-7 human breast cancer cells at 1x10E-6M; assay type: functional; summary of the method: as §7
[26] = target: Estrogen receptor (Bos taurus) (UniProt Q9XSB5+P49884); assay: Relative binding affinity(RBA) for 50% displacement of [3H]-estradiol from Estrogen receptor compared to 17-beta-estradiol; assay type: protein assay; summary of the method: as §6
[27] = target: T1, Estrogen receptor (Mus musculus); assay: (§11) Estrogenic activity in uterotrophic assay in immature mice at 125 ug subcutaneous dose; assay type: functional; summary of the method: as §2
[28] = target: T1, Estrogen receptor (Mus musculus); assay: (§12) Estrogenic activity in uterotrophic assay in immature mice at 40.0 ug subcutaneous dose; assay type: functional; summary of the method: as §2
[29] = target: T1, Estrogen receptor (Mus musculus); assay: as §12; assay type: functional; summary of the method: as §2; remark: listed apart in the source
[30] = target: T1, Estrogen receptor (Mus musculus); assay: as §11; assay type: functional; summary of the method: as §2; remark: listed apart in the source
[31] = target: T1, Estrogen receptor (Mus musculus); assay: Inhibition of 0.4 ug estrone-stimulated uterine growth in mice at 125 ug subcutaneous dose; assay type: functional; summary of the method: as §5
MCF7 [32] = assay: Effect on hormone-dependent MCF-7 human breast cancer cell proliferation at 1x10E-6M; assay type: functional; summary of the method: as §10
[33] = target: T1, Estrogen receptor (Mus musculus); assay: Inhibition of 0.4 ug estrone-stimulated uterine growth in mice at 40.0 ug subcutaneous dose; assay type: functional; summary of the method: as §5

T1 sequence (O08537 whole entry, looked up): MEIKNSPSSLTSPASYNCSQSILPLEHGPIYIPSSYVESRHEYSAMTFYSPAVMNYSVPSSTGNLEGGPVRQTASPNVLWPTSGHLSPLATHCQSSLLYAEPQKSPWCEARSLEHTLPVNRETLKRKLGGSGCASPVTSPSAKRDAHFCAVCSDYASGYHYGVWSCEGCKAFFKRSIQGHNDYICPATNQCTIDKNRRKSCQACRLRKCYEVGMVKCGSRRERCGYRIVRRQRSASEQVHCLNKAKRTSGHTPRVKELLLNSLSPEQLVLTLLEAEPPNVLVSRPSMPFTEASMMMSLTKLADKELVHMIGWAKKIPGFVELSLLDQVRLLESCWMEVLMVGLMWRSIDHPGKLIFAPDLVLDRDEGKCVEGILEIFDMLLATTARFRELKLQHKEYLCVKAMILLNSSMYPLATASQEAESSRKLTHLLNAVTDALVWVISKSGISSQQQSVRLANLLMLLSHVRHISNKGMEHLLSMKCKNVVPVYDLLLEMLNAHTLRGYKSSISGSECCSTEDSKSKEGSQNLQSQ
T1 sequence (P19785 whole entry, looked up): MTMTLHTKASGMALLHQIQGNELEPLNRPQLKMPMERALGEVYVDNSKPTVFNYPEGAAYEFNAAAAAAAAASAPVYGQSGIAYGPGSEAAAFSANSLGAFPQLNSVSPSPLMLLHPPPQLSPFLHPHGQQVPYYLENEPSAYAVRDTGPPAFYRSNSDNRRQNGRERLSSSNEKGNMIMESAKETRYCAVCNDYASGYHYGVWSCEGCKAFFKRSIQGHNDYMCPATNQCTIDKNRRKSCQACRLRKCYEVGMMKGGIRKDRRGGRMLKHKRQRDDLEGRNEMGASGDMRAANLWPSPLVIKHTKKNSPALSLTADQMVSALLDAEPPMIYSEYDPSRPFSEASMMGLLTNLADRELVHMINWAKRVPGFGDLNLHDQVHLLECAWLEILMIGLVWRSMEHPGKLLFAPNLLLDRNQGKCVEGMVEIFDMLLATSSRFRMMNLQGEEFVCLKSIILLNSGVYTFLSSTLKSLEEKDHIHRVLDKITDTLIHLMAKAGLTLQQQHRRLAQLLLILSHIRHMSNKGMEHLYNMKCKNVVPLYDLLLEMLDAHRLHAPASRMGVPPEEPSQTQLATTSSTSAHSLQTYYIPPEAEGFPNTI

| inhibition [6] | RBA (Bos taurus) | Effect [9] | Effect [17] | RBA [21] | RBA [26] | SMILES | T/C (MDA-MB-231 [11]) | T/C (MDA-MB-231 [16]) | T/C (MCF7 [19]) | T/C (MCF7 [22]) | T/C (MDA-MB-231 [23]) | T/C (MCF7 [25]) | other results |
| --- | --- | --- | --- | --- | --- | --- | --- | --- | --- | --- | --- | --- | --- |
| -8% | 0.01 | 52.6 | 21.2 | 0.2 | 12 | CC(=O)Oc1ccc2c(c1)CC(C)n1c-2cc2cc(OC(C)=O)ccc21 (stereo unspecified) | 5% | 5% | 2% | 7% | 78% | 36% | Effect [1]: 61.1; Relative seminal vesicle weight [2]: 145; inhibition [3]: 27%; Relative seminal vesicle weight [4]: 45.2; Effect [5]: 53.3; Effect [7]: 61.2; T/C (MDA-MB-231 [8]): 10%; Effect [10]: 26.3; Effect [12]: 72.2; inhibition [13]: 1%; Relative seminal vesicle weight [14]: 195; inhibition [15]: 1%; Effect [18]: 56; T/C (MDA-MB-231 [20]): 10%; T/C (MDA-MB-231 [24]): 65% |
| 19.6% | < 0.01 | 48.2 | 14.5 | 0.03 | 4.6 | CCC1Cc2cc(OC(C)=O)ccc2-c2c(C=O)c3cc(OC(C)=O)ccc3n21 (stereo unspecified) | 14% | 7% | 3% | 13% | 75% | 41% | Effect [27]: 56; Effect [28]: 38.2; Effect [29]: 54.7; Effect [30]: 54.7; inhibition [31]: 2.7%; T/C (MCF7 [32]): 55%; inhibition [33]: 2.6% |
